Experiments:
[1] = test system: HIF in IDH1 R132H immortalized human astrocytes; assay type: cell-based; details: 21% oxygen, increasing amounts for 16 hours
Procedure, shortened: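 Immortalized human astrocytes (passage 10) expressing wild-type or mutant IDH1 were dosed with test compound for 16 h before lysis in 50 mM Tris pH 8.0, 120 mM NaCl, 0.5% NP-40 with protease inhibitors. Extracts were run on 10% SDS-PAGE and transferred to nitrocellulose. Blots were blocked in TBS/5% milk, probed with anti-HIF1α monoclonal antibody, and detected by HRP-secondary chemiluminescence.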

[2] = test system: collagen P4H-I; experiment: Inhibition of collagen P4H-I, 14CO2 release; assay type: biochemical, human; details: in vitro; 100 µM 2-oxo-[1-14C]glutarate
[3] = target: EglN3 (Homo sapiens, UniProt Q9H6Z9); assay type: biochemical; details: standard assay conditions, 10 μM 2-OG
EglN3, sequence (Q9H6Z9 whole entry): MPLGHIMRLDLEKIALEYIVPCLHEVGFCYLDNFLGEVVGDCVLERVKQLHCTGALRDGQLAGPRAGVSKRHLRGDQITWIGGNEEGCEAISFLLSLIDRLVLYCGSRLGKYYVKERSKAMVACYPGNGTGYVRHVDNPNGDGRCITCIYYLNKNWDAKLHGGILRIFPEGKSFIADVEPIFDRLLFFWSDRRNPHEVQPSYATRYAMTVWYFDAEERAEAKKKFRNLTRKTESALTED

[4] = test system: Tet2; experiment: Inhibition of Tet2, 14CO2 release, double stranded oligonucleotide substrate; assay type: biochemical, murine; details: in vitro; 120 µM 2-oxo-[1-14C]glutarate
[5] = target: T1, EglN1 (Homo sapiens, UniProt Q9GZT9); assay type: biochemical
T1 sequence (Q9GZT9 whole entry): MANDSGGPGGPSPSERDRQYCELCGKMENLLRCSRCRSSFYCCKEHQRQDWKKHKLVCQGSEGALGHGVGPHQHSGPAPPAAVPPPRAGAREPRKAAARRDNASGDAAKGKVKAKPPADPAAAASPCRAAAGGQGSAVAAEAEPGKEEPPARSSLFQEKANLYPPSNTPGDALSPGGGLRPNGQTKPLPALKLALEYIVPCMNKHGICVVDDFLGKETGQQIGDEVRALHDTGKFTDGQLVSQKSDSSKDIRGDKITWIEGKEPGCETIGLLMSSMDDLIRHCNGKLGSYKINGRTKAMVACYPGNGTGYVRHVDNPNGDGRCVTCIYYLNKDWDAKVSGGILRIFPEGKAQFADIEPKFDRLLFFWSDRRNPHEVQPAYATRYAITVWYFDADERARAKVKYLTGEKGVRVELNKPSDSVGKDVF

[6] = test system: Tet1; experiment: Inhibition of Tet1, 14CO2 release, double stranded oligonucleotide substrate; assay type: biochemical, murine; details: in vitro; 120 µM 2-oxo-[1-14C]glutarate
[7] = test system: collagen P4H-I; assay type: biochemical, human; details: no exogenous 2-OG
[8] = target: T1, EglN1; assay type: biochemical; remark: listed apart in the source
[9] = test system: FIH; experiment: Inhibition of FIH, 14CO2 release, synthetic peptide substrate; assay type: biochemical, human; details: in vitro; 10 µM 2-oxo-[1-14C]glutarate
[10] = target: T2, EglN2 (Homo sapiens, UniProt Q96KS0); assay type: biochemical; details: low mM concentrations, reactions lacking exogenous 2-OG
T2 sequence (Q96KS0 whole entry): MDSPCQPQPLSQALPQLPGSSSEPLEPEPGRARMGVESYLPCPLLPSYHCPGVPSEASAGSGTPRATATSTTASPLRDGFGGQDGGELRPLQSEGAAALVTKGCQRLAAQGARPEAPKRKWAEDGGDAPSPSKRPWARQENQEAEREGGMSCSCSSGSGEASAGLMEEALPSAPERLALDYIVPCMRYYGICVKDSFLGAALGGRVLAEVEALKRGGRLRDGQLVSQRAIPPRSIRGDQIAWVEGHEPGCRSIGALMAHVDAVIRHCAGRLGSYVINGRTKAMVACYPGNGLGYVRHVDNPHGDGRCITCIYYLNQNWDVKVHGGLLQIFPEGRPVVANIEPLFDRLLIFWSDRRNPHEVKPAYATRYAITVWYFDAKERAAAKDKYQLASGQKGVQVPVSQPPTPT

[11] = target: T2, EglN2; assay type: biochemical; details: standard assay conditions, 10 μM 2-OG
[12] = test system: JMJD2D histone demethylase; experiment: JMJD2D histone demethylase activity; assay type: biochemical; details: data not shown; for Inhibition of JMJD2D histone demethylase (in words): in vitro

Structure (SMILES) | Resistance of R132H-expressing cells to the agent (HIF immunoblot) [1] | Inhibition of collagen prolyl 4-hydroxylases (in words) [2] | IC50 ([3]; read-out: IC50, EglN3 inhibition) [mM] | Inhibition of TET2 methyl cytosine hydroxylase (in words) [4] | Prolyl hydroxylation of HIF1α by EglN1 ([5]; increasing R-2HG with 10 μM 2-OG, concentrations as high as 100 mM) | Promotion of EglN1 activity ([5]; low mM concentrations, reactions lacking exogenous 2-OG) | Inhibition of TET1 methyl cytosine hydroxylase (in words) [6] | Promotion of collagen prolyl 4-hydroxylase activity [7] | Release of 14CO2 in EglN1 assays ([8]; increasing amounts of R-2HG added to 10 μM 2-oxo-[1-14C]glutarate) | Inhibition of HIF asparaginyl hydroxylase FIH (in words) [9] | Promotion of EglN2 activity [10] | IC50 ([11]; read-out: IC50, EglN2 inhibition) [mM] | Promotion of JMJD2D histone demethylase activity [12] | Inhibition of JMJD2D histone demethylase (in words) [12] | Inhibition of EglN3 (in words) [3] | Inhibition of EglN1 (in words) ([8]; standard assay conditions, 10 μM 2-OG) | Inhibition of EglN2 (in words) [11]
COC(=O)CNC(=O)C(=O)OC [DMOG] | relatively resistant | – | – | – | – | – | – | – | – | – | – | – | – | – | – | – | –
O=C(O)CC[C@@H](O)C(=O)O [R-2HG, R-2-hydroxyglutarate] | – | inhibit | > 5 | inhibit | without decreasing | promoted | inhibit | did not promote | progressively decreased | inhibit | promoted | > 5 | did not promote | inhibit | – | – | –
O=C(O)CC[C@H](O)C(=O)O [S-2HG, S-2-hydroxyglutarate] | – | inhibit | – | inhibit | – | – | inhibit | – | – | inhibit | – | – | – | inhibit | micromolar to low millimolar inhibitor | micromolar to low millimolar inhibitor | micromolar to low millimolar inhibitor

From publication PMC3656605 (Nature, 2012)
